Measurements reported in ChEMBL document CHEMBL2146438, “Radiolabeled cyclosaligenyl monophosphates of 5-iodo-2'-deoxyuridine, 5-iodo-3'-fluoro-2',3'-dideoxyuridine, and 3'-fluorothymidine for molecular radiotherapy of cancer: synthesis and biological evaluation” (J Med Chem, 2012).

Columns and labels:
OVCAR-3 [1] = assay: Cellular uptake in human OVCAR3 cells at 16.7 +/- 1.2 kBq/mL after 3 hrs by gamma counting; format: ADME, cell-based; details: ovcar-3, 3 h
Method in brief: (§1)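 Time-course uptake of resolved 125I-labelled diastereomers in LS 174T (colorectal) or OVCAR-3 (ovarian) cells at the stated radioactive concentration; cell-associated radioactivity counted at each time point; mean and std dev, n = 3 per time.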

[2] = Cellular uptake in human LS 174T cells at 13.6 +/- 0.4 kBq/mL after 3 hrs by gamma counting; format: ADME, cell-based; details: ls174t; method in brief: as §1
[3] = Cellular uptake in human OVCAR3 cell cytoplasm assessed as per 10^3 cells after 24 hrs by gamma counting; format: ADME, cell-based; details: ovcar-3, 24 h, 24 h
Method in brief: (§2)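 OVCAR-3 cells incubated 1 h with 55.5 (0.04) kBq/mL 125I-labelled agent (diastereomer mixtures or resolved slow isomers); fractionated either immediately or after 24 h further growth in fresh nonradioactive medium; 125I in cytoplasm and nucleus counted as cpm/10^3 cells with std dev.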

[4] = Cellular uptake in human OVCAR3 cell nucleus assessed as per 10^3 cells after 24 hrs by gamma counting; format: ADME, cell-based; details: ovcar-3, 24 h, 24 h; method in brief: as §2
[5] = Cellular uptake in human OVCAR3 cell nucleus assessed as per 10^3 cells after 1 hr by gamma counting; format: ADME, cell-based; details: ovcar-3, 1 h, 1 h; method in brief: as §2
[6] = Cellular uptake in human OVCAR3 cell cytoplasm assessed as per 10^3 cells after 1 hr by gamma counting; format: ADME, cell-based; details: ovcar-3, 1 h, 1 h; method in brief: as §2
[7] = Cellular uptake in human LS 174T cells at 17.5 +/- 0.3 kBq/mL after 3 hrs by gamma counting; format: ADME, cell-based; details: ls174t; method in brief: as §1
OVCAR-3 [8] = assay: Cellular uptake in human OVCAR3 cells after 3 hrs by gamma counting; format: ADME, cell-based; details: ovcar-3, 3 h
Method in brief: (§3)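 Concentration-dependent uptake: LS 174T or OVCAR-3 cells exposed to increasing concentrations of 125I-labelled diastereomers for 3 h; 131IUdR added to the medium as internal standard of proliferation; saturable uptake fitted to give Bmax as molecules/cell.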

[9] = Half life of the compound in phosphate buffer at pH 7.3; format: physicochemical
[10] = Cellular uptake in human U87MG cells by gamma counting; format: ADME, cell-based; details: u-87mg atcc
OVCAR-3 [11] = assay: Cellular uptake in human OVCAR3 cells at 46.9 +/- 1.1 kBq/mL up to 90 mins by gamma counting; format: ADME, cell-based; details: ovcar-3, 1.5 h; method in brief: as §1
OVCAR-3 [12] = assay: Cellular uptake in human OVCAR3 cells at 46.9 +/- 1.1 kBq/mL after 90 mins by gamma counting; format: ADME, cell-based; details: ovcar-3, 1.5 h; method in brief: as §1
[13] = Cellular uptake in human LS 174T cells at 46.9 +/- 1.1 kBq/mL up to 90 mins by gamma counting; format: ADME, cell-based; details: ls174t, 1.5 h; method in brief: as §1
[14] = Cellular uptake in human LS 174T cells at 46.9 +/- 1.1 kBq/mL after 90 mins by gamma counting; format: ADME, cell-based; details: ls174t, 1.5 h; method in brief: as §1
[15] = Cytotoxicity against human LS 174T cells assessed as colony formation at 114.5 kBq/mL incubated for 4 hrs measured after 21 days by clonogenic assay; format: functional, LS174T
Method in brief: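 LS 174T cells exposed 4 h to 114.5 kBq/mL 125I agent, cultured 24 h in nonradioactive medium, then harvested and plated; colonies counted after 21 days; surviving fraction = treated colonies / untreated control colonies.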

[16] = Cellular uptake in human LS 174T cells after 3 hrs by gamma counting; format: ADME, cell-based; details: ls174t; method in brief: as §3
[17] = Chemical stability of the compound in phosphate buffer at pH 7.3; format: physicochemical
OVCAR-3 [18] = assay: Cellular uptake in human OVCAR3 cells at 35.1 +/- 0.3 kBq/mL after 6 hrs by gamma counting; format: ADME, cell-based; details: ovcar-3, 6 h
Method in brief: (§4)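 Time-course uptake in LS 174T or OVCAR-3 cells at 35.1±0.3 kBq/mL, continued to 6 h; cell-associated 125I counted; mean and std dev, n = 3 per time.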

[19] = Cellular uptake in human LS 174T cells by gamma counting; format: ADME, cell-based; details: ls174t
OVCAR-3 [20] = assay: Cellular uptake in human OVCAR3 cells at 35.1 +/- 0.3 kBq/mL after 3 hrs by gamma counting; format: ADME, cell-based; details: ovcar-3, 3 h; method in brief: as §1
[21] = Cellular uptake in human LS 174T cells at 35.1 +/- 0.3 kBq/mL after 6 hrs by gamma counting; format: ADME, cell-based; details: ls174t; method in brief: as §4
[22] = Cellular uptake in human LS 174T cells at 35.1 +/- 0.3 kBq/mL after 3 hrs by gamma counting; format: ADME, cell-based; details: ls174t; method in brief: as §1
[23] = Cellular uptake in human U87MG DNA incubated for 1 hr followed by compound wash out measured after 24 hrs by gamma counting; format: ADME, cell-based; details: u-87mg atcc
Method in brief: (§5)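 U-87 MG cells treated 1 h with 125I-labelled diastereomers, fractionated either immediately or after 24 h in fresh nonradioactive medium; 125I counted in cytoplasm, soluble nuclear fraction and DNA.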

[24] = Cellular uptake in human U87MG cell nucleus incubated for 1 hr followed by compound wash out measured after 24 hrs by gamma counting; format: ADME, cell-based; details: u-87mg atcc; method in brief: as §5
[25] = Cellular uptake in human U87MG cell cytoplasm incubated for 1 hr followed by compound wash out measured after 24 hrs by gamma counting; format: ADME, cell-based; details: u-87mg atcc; method in brief: as §5
Cholinesterase = Cholinesterase (Homo sapiens, UniProt P06276); assay: Inhibition of human BChE after 24 hrs by microplate reader method
Chain of Cholinesterase (P06276 whole entry): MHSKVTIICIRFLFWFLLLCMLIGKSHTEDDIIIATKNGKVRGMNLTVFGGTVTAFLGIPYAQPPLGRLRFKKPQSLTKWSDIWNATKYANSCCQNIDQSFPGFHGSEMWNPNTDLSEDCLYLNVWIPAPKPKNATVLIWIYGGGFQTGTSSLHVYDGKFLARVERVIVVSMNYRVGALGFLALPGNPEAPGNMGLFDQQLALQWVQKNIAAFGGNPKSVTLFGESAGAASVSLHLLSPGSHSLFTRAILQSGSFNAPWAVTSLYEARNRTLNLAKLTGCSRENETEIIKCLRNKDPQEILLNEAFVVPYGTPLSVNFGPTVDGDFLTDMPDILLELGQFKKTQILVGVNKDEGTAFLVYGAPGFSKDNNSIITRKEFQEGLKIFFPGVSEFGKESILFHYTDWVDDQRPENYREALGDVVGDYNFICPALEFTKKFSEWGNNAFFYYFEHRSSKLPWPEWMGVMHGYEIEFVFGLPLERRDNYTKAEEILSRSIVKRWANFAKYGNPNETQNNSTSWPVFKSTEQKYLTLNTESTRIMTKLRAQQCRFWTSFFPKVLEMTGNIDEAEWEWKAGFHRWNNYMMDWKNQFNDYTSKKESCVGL

CC(C)(C)c1cc(C(C)(C)C)c2c(c1F)COP(=O)(OC[C@H]1O[C@@H](n3cc([125I])c(=O)[nH]c3=O)C[C@@H]1O)O2 (some centres not stated)
Drug uptake (OVCAR-3 [1]): Active
Drug uptake [2]: Active

CC(C)(C)c1cc(C(C)(C)C)c2c(c1F)COP(=O)(OC[C@H]1O[C@@H](n3cc([125I])c(=O)[nH]c3=O)C[C@@H]1O)O2 (stereo in doubt)
Drug uptake [3]: 2.8 cpm
Drug uptake [4]: 91.6 cpm
Drug uptake [5]: 7.8 cpm
Drug uptake [6]: 87.3 cpm
Drug uptake [7]: Active

O=c1[nH]c(=O)n([C@H]2C[C@H](O)[C@@H](COP3(=O)OCc4ccccc4O3)O2)cc1[125I] (stereo in doubt; form 1)
Drug uptake (OVCAR-3 [8]): Dose-dependent effect
t1/2 [9]: 5.1 h
Drug uptake [10]: Dose-dependent effect
Drug uptake (OVCAR-3 [11]): Active
Drug uptake (OVCAR-3 [12]): Active
Drug uptake [13]: Active
Drug uptake [14]: Active
Activity [15]: 60%
Drug uptake [16]: Dose-dependent effect
K [17]: 2.25 ×10⁻³ /min

Cc1cccc2c1OP(=O)(OC[C@H]1O[C@@H](n3cc([125I])c(=O)[nH]c3=O)C[C@@H]1O)OC2 (stereo in doubt; form 1)
Drug uptake (OVCAR-3 [18]): Active
t1/2 [9]: 21.2 h
Drug uptake [19]: Active
Drug uptake (OVCAR-3 [20]): Active
Drug uptake [21]: Active
Drug uptake [22]: Active
K [17]: 5.44 ×10⁻⁴ /min

CC(C)(C)c1cc(C(C)(C)C)c2c(c1F)COP(=O)(OC[C@H]1O[C@@H](n3cc([125I])c(=O)[nH]c3=O)C[C@@H]1F)O2 (stereo in doubt; form 1)
Drug uptake [23]: Active
Drug uptake [24]: Active
t1/2 [9]: 38.5 h
Drug uptake [25]: Active
K [17]: 3.01 ×10⁻⁴ /min

CC(C)(C)c1cc(C(C)(C)C)c2c(c1F)COP(=O)(O[C@H]1C[C@H](n3cc(I)c(=O)[nH]c3=O)O[C@@H]1CO)O2 (stereo in doubt; form 2)
IC50 (Cholinesterase): > 3 mM
t1/2 [9]: 17.3 h
K [17]: 6.67 ×10⁻⁴ /min
